Measured values reported in ChEMBL document CHEMBL1134326, “C-16 artemisinin derivatives and their antimalarial and cytotoxic activities: syntheses of artemisinin monomers, dimers, trimers, and tetramers by nucleophilic additions to artemisitene” (J Med Chem, 2001).

Experiments:
[1] = test system: Plasmodium falciparum; experiment: Antimalarial activity against Plasmodium falciparum; format: functional, organism-based
Method in brief: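 P. falciparum K1 (multidrug-resistant), asexual erythrocytic stage kept in continuous in vitro culture; microculture radioisotope method after Desjardins. EC50 is the concentration giving 50% reduction in parasite growth, measured as [3H]hypoxanthine uptake. Artemisinin and dihydroartemisinin served as standards.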

[2] = Cytotoxicity against KB cells.; format: functional, cell-based; details: Homo sapiens
Method in brief: (§1)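 Colorimetric cytotoxicity assay after Skehan on KB, BC and vero cell lines. Maximum concentration tested 130 µM. Ellipticine was the positive control. IC50 is reported in µM.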

[3] = Therapeutic index (TI) determined as IC50 of vero cells to that of EC50; format: cell-based; details: plasmodium falciparum, read-out: TI
[4] = test system: BC; experiment: Cytotoxicity against BC cells.; format: functional, cell-based; details: Homo sapiens; method in brief: as §1
[5] = test system: Vero; experiment: Cytotoxicity against vero cells.; format: functional, cell-based; details: Chlorocebus sabaeus; method in brief: as §1
[6] = test system: BC; experiment: Cytotoxicity against BC cells; format: functional, cell-based; details: Homo sapiens; method in brief: as §1
[7] = test system: KB; experiment: Cytotoxicity against KB cells; format: functional, cell-based; details: Homo sapiens; method in brief: as §1

Structure (SMILES)	EC50 [1] [µM]	IC50 [2] [µM]	selectivity ratio [3]	IC50 [4] [µM]	IC50 [5] [µM]	IA [6]	IA [7]
CC1CCC2C(CSCCCSCC3C(=O)OC4OC5(C)CCC6C(C)CCC3C46OO5)C(=O)OC3OC4(C)CCC1C32OO4 (configuration not stated)	0.013						
CC1CCC2C(CC3(CCCCCCCC4(CC5C(=O)OC6OC7(C)CCC8C(C)CCC5C68OO7)C(=O)OC5OC6(C)CCC7C(C)CCC4C57OO6)C(=O)OC4OC5(C)CCC6C(C)CCC3C46OO5)C(=O)OC3OC4(C)CCC1C32OO4 (configuration not stated)	> 0.02	5.4	> 2.1	9.6	> 42		
CC1CCC2C(CC3(CCCCc4ccccc4)C(=O)OC4OC5(C)CCC6C(C)CCC3C46OO5)C(=O)OC3OC4(C)CCC1C32OO4 (configuration not stated)	0.0034	5.7	7.1	1.2	2.4		
CCCC[C@@H]1C(=O)O[C@@H]2O[C@]3(C)CC[C@H]4[C@H](C)CC[C@@H]1[C@@]24OO3	0.0138	54	> 9.4		> 130	Cytotoxic	
CC1CCC2C(CC3(Cc4ccc(F)cc4)C(=O)OC4OC5(C)CCC6C(C)CCC3C46OO5)C(=O)OC3OC4(C)CCC1C32OO4 (configuration not stated)	0.0023	7.7	4.8	7.4	1.1		
CCC[C@@H]1C(=O)O[C@@H]2O[C@]3(C)CC[C@H]4[C@H](C)CC[C@@H]1[C@@]24OO3	0.011		> 1.2		> 130	Cytotoxic	Cytotoxic
C[C@@H]1CC[C@H]2C(C[C@]3(C)C(=O)O[C@@H]4O[C@]5(C)CC[C@H]6[C@H](C)CC[C@@H]3[C@@]46OO5)C(=O)O[C@@H]3O[C@]4(C)CC[C@@H]1C32OO4 (some centres not stated)	0.001	23	8.9	13	89		
CCCCC[C@H]1C(=O)O[C@@H]2O[C@]3(C)CC[C@H]4[C@H](C)CC[C@@H]1[C@@]24OO3	0.0089		> 1.5		> 130	Cytotoxic	Cytotoxic
CCCCC1(CC2C(=O)OC3OC4(C)CCC5C(C)CCC2C35OO4)C(=O)OC2OC3(C)CCC4C(C)CCC1C24OO3 (configuration not stated)	0.0043		> 3		> 130	Cytotoxic	Cytotoxic
CC1CCC2C(CC3(CCCCCCC4(CC5C(=O)OC6OC7(C)CCC8C(C)CCC5C68OO7)C(=O)OC5OC6(C)CCC7C(C)CCC4C57OO6)C(=O)OC4OC5(C)CCC6C(C)CCC3C46OO5)C(=O)OC3OC4(C)CCC1C32OO4 (configuration not stated)	0.0058	2	1.6	2.8	9.2		
C[C@@H]1CC[C@H]2[C@@H](CCCCc3ccccc3)C(=O)O[C@@H]3O[C@]4(C)CC[C@@H]1[C@]32OO4	0.0084	11	1.9	14	16		
C[C@@H]1CC[C@H]2C(CCC(=O)c3ccccc3)C(=O)O[C@@H]3O[C@]4(C)CC[C@@H]1C32OO4 (some centres not stated)	0.0128		> 1		> 130	Cytotoxic	Cytotoxic
C[C@@H]1CC[C@H]2[C@H](CCCCc3ccccc3)C(=O)O[C@@H]3O[C@]4(C)CC[C@@H]1[C@]32OO4	0.0103	5.2	1.3	5	13		
CCCCC[C@@H]1C(=O)O[C@@H]2O[C@]3(C)CC[C@H]4[C@H](C)CC[C@@H]1[C@@]24OO3	0.0117	11	1.6	11	19		
CC1CCC2C(CCCCCCCC3(CC4C(=O)OC5OC6(C)CCC7C(C)CCC4C57OO6)C(=O)OC4OC5(C)CCC6C(C)CCC3C46OO5)C(=O)OC3OC4(C)CCC1C32OO4 (configuration not stated)	0.0031	2.8		2	10		
C[C@@H]1CC[C@H]2[C@@H](Cc3cccc(F)c3)C(=O)O[C@@H]3O[C@]4(C)CC[C@@H]1[C@]32OO4	0.0207		6.3		> 130	Cytotoxic	Cytotoxic
C[C@@H]1CC[C@H]2[C@H](CCCCCCC[C@H]3C(=O)O[C@@H]4O[C@@]5(C)CC[C@H]6[C@H](C)CC[C@@H]3[C@@]46OO5)C(=O)O[C@@H]3O[C@@]4(C)CC[C@@H]1[C@]32OO4	0.00091	0.76	3.1	0.36	2.8		
C[C@@H]1CC[C@H]2[C@H](CCCCCCC[C@@H]3C(=O)O[C@@H]4O[C@@]5(C)CC[C@H]6[C@H](C)CC[C@@H]3[C@@]46OO5)C(=O)O[C@@H]3O[C@@]4(C)CC[C@@H]1[C@]32OO4	0.0011	1.1		1.1	4.9		
C[C@@H]1CC[C@H]2[C@H](Cc3cccc(F)c3)C(=O)O[C@@H]3O[C@]4(C)CC[C@@H]1[C@]32OO4	0.0182	44	7.1	41	> 130		

Structure (SMILES)	EC50 [1] [µM]	IC50 [2] [µM]	selectivity ratio [3]	IC50 [4] [µM]	IC50 [5] [µM]	IA [6]	IA [7]
CC1CCC2C(CSCCCCCSCC3C(=O)OC4OC5(C)CCC6C(C)CCC3C46OO5)C(=O)OC3OC4(C)CCC1C32OO4 (configuration not stated)	0.012						
CCCC1(CC2C(=O)OC3OC4(C)CCC5C(C)CCC2C35OO4)C(=O)OC2OC3(C)CCC4C(C)CCC1C24OO3 (configuration not stated)	0.0044		> 3		> 130	Cytotoxic	Cytotoxic
CC1CCC2C(CSCCCCSCC3C(=O)OC4OC5(C)CCC6C(C)CCC3C46OO5)C(=O)OC3OC4(C)CCC1C32OO4 (configuration not stated)	0.0057						
CC1CCC2C(CC3(Cc4cccc(F)c4)C(=O)OC4OC5(C)CCC6C(C)CCC3C46OO5)C(=O)OC3OC4(C)CCC1C32OO4 (configuration not stated)	0.0021	4	2.6	3.5	5.5		
C[C@@H]1CC[C@H]2[C@H](Cc3ccc(F)cc3)C(=O)O[C@@H]3O[C@]4(C)CC[C@@H]1[C@]32OO4	0.0129	35	9.3	41	120		
CC1CCC2C(CCCCCCC3(CC4C(=O)OC5OC6(C)CCC7C(C)CCC4C57OO6)C(=O)OC4OC5(C)CCC6C(C)CCC3C46OO5)C(=O)OC3OC4(C)CCC1C32OO4 (configuration not stated)	0.0024	1.7	2.8	1.2	6.6		
C[C@@H]1CCC2[C@H](CCCCCC[C@@H]3C(=O)O[C@@H]4O[C@@]5(C)CC[C@H]6[C@H](C)CCC3[C@@]46OO5)C(=O)O[C@@H]3O[C@]4(C)CC[C@@H]1C23OO4 (some centres not stated)	0.0014	2.3	7.1	1.6	10		
C[C@@H]1CCC2[C@H](CCCCCC[C@H]3C(=O)O[C@@H]4O[C@@]5(C)CC[C@H]6[C@H](C)CCC3[C@@]46OO5)C(=O)O[C@@H]3O[C@]4(C)CC[C@@H]1C23OO4 (some centres not stated)	0.0105	1.8	9.5	1.6	10		
CCCC[C@H]1C(=O)O[C@@H]2O[C@]3(C)CC[C@H]4[C@H](C)CC[C@@H]1[C@@]24OO3	0.0113		> 1.2		> 130	Cytotoxic	Cytotoxic
CCC[C@H]1C(=O)O[C@@H]2O[C@]3(C)CC[C@H]4[C@H](C)CC[C@@H]1[C@@]24OO3	0.0063		> 2.1		> 130	Cytotoxic	Cytotoxic
CCN(CC)C(=S)SC(CC1C(=O)O[C@@H]2O[C@]3(C)CC[C@H]4[C@H](C)CC[C@@H]1C24OO3)SC(=S)N(CC)CC (some centres not stated)	0.0019	2.5	3.5	2.4	6.6		
CCCCCC[C@H]1C(=O)O[C@@H]2O[C@]3(C)CC[C@H]4[C@H](C)CC[C@@H]1[C@@]24OO3	0.0129	6.2	1.2	5.7	16		
CCCCCC[C@@H]1C(=O)O[C@@H]2O[C@]3(C)CC[C@H]4[C@H](C)CC[C@@H]1[C@@]24OO3	0.0138	6.2	1	6.2	14		
C[C@@H]1CC[C@H]2C(CCC(=O)c3ccc[nH]3)C(=O)O[C@@H]3O[C@]4(C)CC[C@@H]1[C@]32OO4 (some centres not stated)	0.0248		> 5.2		> 130	Cytotoxic	Cytotoxic
COC(=O)C(C)(C)CC1C(=O)O[C@@H]2OC3(C)CC[C@H]4[C@H](C)CC[C@@H]1[C@@]24OO3 (single isomer, unassigned)	> 0.0261		> 5		> 130	Cytotoxic	Cytotoxic
CCCCCC1(CC2C(=O)OC3OC4(C)CCC5C(C)CCC2C35OO4)C(=O)OC2OC3(C)CCC4C(C)CCC1C24OO3 (configuration not stated)	0.0039	23	1.6	36	63		
C[C@@H]1CC[C@H]2[C@@H](Cc3ccc(F)cc3)C(=O)O[C@@H]3O[C@]4(C)CC[C@@H]1[C@]32OO4	0.0067		1.9		> 130	Cytotoxic	Cytotoxic
CC1CCC2C(CSCCSCC3C(=O)OC4OC5(C)CCC6C(C)CCC3C46OO5)C(=O)OC3OC4(C)CCC1C32OO4 (configuration not stated)	0.0074						
